From ChEMBL document CHEMBL4270565, “Design, synthesis and antimicrobial evaluation of propylene-tethered ciprofloxacin-isatin hybrids” (Eur J Med Chem, 2018)
Converted amounts (≈) assume the structure as drawn.

How the values were obtained:
Assay type in all cases: functional
[1] = system: Mycobacterium tuberculosis; assay: Antimycobacterial activity against isoniazid/rifampicin/ethambutol-resistant Mycobacterium tuberculosis after 7 days; settings: 168 h
Outline: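 Rapid direct susceptibility test in 48-well plates. Two-fold dilutions of compound from DMSO stocks were mixed with an equal volume of bacterial suspension. Medium-only wells served as growth controls and water-only wells as no-growth controls. Plates were sealed and held at 37 C in a humid box, and controls were checked at 3 days. MIC (90% growth inhibition) was read visually by high-magnification observation of the cells and re-read at 7 days.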

[2] = system: Mycobacterium tuberculosis; assay: Potency index, ratio of ciprofloxacin MIC90 to compound MIC90 for isoniazid/rifampicin/ethambutol-resistant Mycobacterium tuberculosis after 7 days
[3] = system: Mycobacterium tuberculosis; assay: Potency index, ratio of isoniazid MIC90 to compound MIC90 for isoniazid/rifampicin/ethambutol-resistant Mycobacterium tuberculosis after 7 days
[4] = system: Mycobacterium tuberculosis; assay: Potency index, ratio of rifampicin MIC90 to compound MIC90 for isoniazid/rifampicin/ethambutol-resistant Mycobacterium tuberculosis after 7 days

SMILES	MIC90 [1]	other results
CO/N=C1\C(=O)N(CCCN2CCN(c3cc4c(cc3F)c(=O)c(C(=O)O)cn4C3CC3)CC2)c2ccccc21	2 µg/mL (≈ 3.65 µM)	
CO/N=C1\C(=O)N(CCCN2CCN(c3cc4c(cc3F)c(=O)c(C(=O)OCCCN3C(=O)/C(=N/OC)c5ccccc53)cn4C3CC3)CC2)c2ccccc21	64 µg/mL (≈ 83.8 µM)	
CCO/N=C1\C(=O)N(CCCN2CCN(c3cc4c(cc3F)c(=O)c(C(=O)OCCCN3C(=O)/C(=N/OCC)c5ccccc53)cn4C3CC3)CC2)c2ccccc21	64 µg/mL (≈ 80.8 µM)	
CCO/N=C1\C(=O)N(CCCN2CCN(c3cc4c(cc3F)c(=O)c(C(=O)O)cn4C3CC3)CC2)c2ccc(C)cc21	4 µg/mL (≈ 6.95 µM)	
Cc1ccc2c(c1)C(=O)C(=O)N2CCCOC(=O)c1cn(C2CC2)c2cc(N3CCN(CCCN4C(=O)C(=O)c5cc(C)ccc54)CC3)c(F)cc2c1=O	32 µg/mL (≈ 43.6 µM)	
CO/N=C1\C(=O)N(CCCN2CCN(c3cc4c(cc3F)c(=O)c(C(=O)O)cn4C3CC3)CC2)c2ccc(C)cc21	1 µg/mL (≈ 1.78 µM)	
O=C1C(=O)N(CCCN2CCN(c3cc4c(cc3F)c(=O)c(C(=O)O)cn4C3CC3)CC2)c2ccccc21	0.5 µg/mL (≈ 0.964 µM)	
CO/N=C1\C(=O)N(CCCN2CCN(c3cc4c(cc3F)c(=O)c(C(=O)OCCCN3C(=O)/C(=N/OC)c5cc(C)ccc53)cn4C3CC3)CC2)c2ccc(C)cc21	32 µg/mL (≈ 40.4 µM)	
CCO/N=C1\C(=O)N(CCCN2CCN(c3cc4c(cc3F)c(=O)c(C(=O)O)cn4C3CC3)CC2)c2ccccc21	1 µg/mL (≈ 1.78 µM)	
CCO/N=C1\C(=O)N(CCCN2CCN(c3cc4c(cc3F)c(=O)c(C(=O)OCCCN3C(=O)/C(=N/OCC)c5cc(C)ccc53)cn4C3CC3)CC2)c2ccc(C)cc21	64 µg/mL (≈ 78.1 µM)	
O=C1C(=O)N(CCCOC(=O)c2cn(C3CC3)c3cc(N4CCN(CCCN5C(=O)C(=O)c6ccccc65)CC4)c(F)cc3c2=O)c2ccccc21	32 µg/mL (≈ 45.3 µM)	
Cc1ccc2c(c1)C(=O)C(=O)N2CCCN1CCN(c2cc3c(cc2F)c(=O)c(C(=O)O)cn3C2CC2)CC1	0.5 µg/mL (≈ 0.939 µM)	Ratio [2]: >=4 - 256; Ratio [3]: >=4 - 256; Ratio [4]: >=4 - 256
O=C(O)c1cn(C2CC2)c2cc(N3CCNCC3)c(F)cc2c1=O [CIPROFLOXACIN]	2 µg/mL (≈ 6.04 µM)	
NNC(=O)c1ccncc1 [ISONIAZID]	> 128 µg/mL	
CO[C@H]1/C=C/O[C@@]2(C)Oc3c(C)c(O)c4c(O)c(c(/C=N/N5CCN(C)CC5)c(O)c4c3C2=O)NC(=O)/C(C)=C\C=C\[C@H](C)[C@H](O)[C@@H](C)[C@@H](O)[C@@H](C)[C@H](OC(C)=O)[C@@H]1C [RIFAMPIN]	32 µg/mL (≈ 38.9 µM)	
